Reference: ChEMBL document CHEMBL4033702, “Challenges in the development of an M4 PAM preclinical candidate: The discovery, SAR, and in vivo characterization of a series of 3-aminoazetidine-derived amides” (Bioorg Med Chem Lett, 2017)
In brackets after ≈: the same amount, converted by molar mass.

Legend:
Cytochrome P450 2C9 [1] = target: T1, Cytochrome P450 2C9 (Homo sapiens, UniProt P11712); assay: Inhibition of CYP2C9 (unknown origin); type: ADME
Rattus norvegicus [2] = assay: Reversal of amphetamine-induced hyperlocomotion in Sprague-Dawley rat at 0.3 mg/kg, po pretreated 30 mins post habituation in the chamber followed by amphetamine injection after 30 mins measured after 60 mins; type: functional
Summary of the method: (§1)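 Male Sprague-Dawley rats, n = 6–24 per dose group, were habituated in the chamber for 30 min. The compound or vehicle (10% tween-80 in water, v/v) was then given orally. Amphetamine 0.75 mg/kg was injected subcutaneously 30 min later. Total ambulations over t = 60–120 min gave % reversal of AHL, reported as mean ± SEM.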

Cytochrome P450 1A2 [3] = target: T2, Cytochrome P450 1A2 (Homo sapiens, UniProt P05177); assay: Inhibition of CYP1A2 (unknown origin); type: ADME
T2 sequence (P05177 whole entry): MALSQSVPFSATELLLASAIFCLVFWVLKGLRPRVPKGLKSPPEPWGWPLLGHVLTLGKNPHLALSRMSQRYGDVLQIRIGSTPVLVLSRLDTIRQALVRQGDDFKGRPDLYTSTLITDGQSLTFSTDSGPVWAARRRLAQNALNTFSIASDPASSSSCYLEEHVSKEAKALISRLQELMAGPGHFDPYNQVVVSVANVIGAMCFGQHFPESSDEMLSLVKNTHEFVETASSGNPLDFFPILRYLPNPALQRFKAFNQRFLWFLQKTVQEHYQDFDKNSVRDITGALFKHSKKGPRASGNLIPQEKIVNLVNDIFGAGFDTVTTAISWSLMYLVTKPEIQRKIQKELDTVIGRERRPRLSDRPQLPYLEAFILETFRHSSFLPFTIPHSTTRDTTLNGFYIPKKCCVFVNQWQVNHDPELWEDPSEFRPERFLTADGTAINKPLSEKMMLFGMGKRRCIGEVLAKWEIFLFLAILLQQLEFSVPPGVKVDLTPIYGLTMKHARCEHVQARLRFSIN

Rattus norvegicus [4] = assay: Volume of distribution at steady state in iv or po dosed Sprague-Dawley rat; type: ADME, organism-based; settings: in vivo
Summary of the method: (§2)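 IV and PO pharmacokinetics in male Sprague-Dawley rats, n = 1–3. The oral dose was a 2–3 mg/kg solution. Plasma clearance, Vss and oral bioavailability were determined.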

Rattus norvegicus [5] = assay: Reversal of amphetamine-induced hyperlocomotion in Sprague-Dawley rat at 0.03 mg/kg, po pretreated 30 mins post habituation in the chamber followed by amphetamine injection after 30 mins measured after 60 mins; type: functional; summary of the method: as §1
Cytochrome P450 3A4 [6] = target: T3, Cytochrome P450 3A4 (Homo sapiens, UniProt P08684); assay: Time-dependent inhibition of CYP3A4 (unknown origin); type: ADME
[7] = Oral bioavailability in Mongrel dog at 2 mg/kg administered as suspension; type: ADME, organism-based, Canis lupus familiaris; settings: in vivo
Summary of the method: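 Female mongrel dogs were dosed orally with a 2 mg/kg suspension in a low-excipient vehicle, and oral bioavailability was determined.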

[8] = target: T4, Muscarinic acetylcholine receptor M4 (Rattus norvegicus) (UniProt P08485); assay: Activity at rat M4 receptor assessed as acetylcholine-induced calcium mobilization; type: functional
T4 sequence (whole entry): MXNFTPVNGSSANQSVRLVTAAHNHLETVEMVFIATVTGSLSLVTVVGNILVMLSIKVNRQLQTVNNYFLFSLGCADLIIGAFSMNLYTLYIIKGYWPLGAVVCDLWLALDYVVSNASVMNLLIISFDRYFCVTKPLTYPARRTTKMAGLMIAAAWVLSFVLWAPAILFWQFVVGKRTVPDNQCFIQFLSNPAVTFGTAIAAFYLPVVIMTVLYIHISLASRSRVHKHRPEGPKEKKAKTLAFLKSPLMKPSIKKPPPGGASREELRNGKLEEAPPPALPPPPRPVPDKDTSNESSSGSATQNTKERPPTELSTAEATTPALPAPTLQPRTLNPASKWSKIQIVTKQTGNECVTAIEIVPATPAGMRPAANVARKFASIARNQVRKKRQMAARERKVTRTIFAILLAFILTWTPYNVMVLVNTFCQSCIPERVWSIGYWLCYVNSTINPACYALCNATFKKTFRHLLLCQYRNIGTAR
Summary of the method: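 Ca2+ mobilization read-out. Acetylcholine concentration-response curves were run in the presence of the PAM to measure the fold-shift. An operational model was fitted to derive the PAM's affinity (KB) and cooperativity (αβ).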

[9] = Aqueous solubility of the compound at pH 7.4; type: physicochemical; settings: buffer
Brain [10] = assay: Drug level in Sprague-Dawley rat brain at 1 mg/kg, po; type: ADME, organism-based; settings: in vivo, read-out: Drug uptake
Cytochrome P450 2D6 = Cytochrome P450 2D6 (Homo sapiens, UniProt P10635); assay: Time-dependent inhibition of CYP2D6 (unknown origin); type: ADME
Brain [11] = assay: Drug level in Sprague-Dawley rat brain at 0.03 mg/kg, po; type: ADME, organism-based; settings: in vivo, read-out: Drug uptake
Rattus norvegicus [12] = assay: Reversal of amphetamine-induced hyperlocomotion in Sprague-Dawley rat at 0.1 mg/kg, po pretreated 30 mins post habituation in the chamber followed by amphetamine injection after 30 mins measured after 60 mins; type: functional; summary of the method: as §1
[13] = Clearance in Sprague-Dawley rat; type: ADME; settings: in vivo; summary of the method: as §2
Macaca fascicularis = species: Macaca fascicularis; assay: Activity at cynomolgus monkey M4 receptor assessed as acetylcholine-induced calcium mobilization
Cytochrome P450 3A4 [14] = target: T3, Cytochrome P450 3A4; assay: Inhibition of CYP3A4 (unknown origin); type: ADME
Rattus norvegicus [15] = assay: Reversal of amphetamine-induced hyperlocomotion in po dosed Sprague-Dawley rat pretreated 30 mins post habituation in the chamber followed by amphetamine injection after 30 mins measured after 60 mins; type: functional; settings: read-out: MED; summary of the method: as §1
Rattus norvegicus [16] = assay: Reversal of amphetamine-induced hyperlocomotion in Sprague-Dawley rat at 10 mg/kg, po pretreated 30 mins post habituation in the chamber followed by amphetamine injection after 30 mins measured after 60 mins; type: functional; summary of the method: as §1
Cytochrome P450 2C9 [17] = target: T1, Cytochrome P450 2C9; assay: Time-dependent inhibition of CYP2C9 (unknown origin); type: ADME
Cytochrome P450 1A2 [18] = target: T2, Cytochrome P450 1A2; assay: Time-dependent inhibition of CYP1A2 (unknown origin); type: ADME
Brain [19] = assay: Drug level in Sprague-Dawley rat brain at 0.1 mg/kg, po; type: ADME, organism-based; settings: in vivo, read-out: Drug uptake
Brain [20] = assay: Drug level in Sprague-Dawley rat brain at 10 mg/kg, po; type: ADME, organism-based; settings: in vivo, read-out: Drug uptake
Brain [21] = assay: Drug level in Sprague-Dawley rat brain at 3 mg/kg, po; type: ADME, organism-based; settings: in vivo, read-out: Drug uptake
[22] = Kinetic solubility of the compound in FaSSIF at pH 6.5 measured after 1 hr; type: physicochemical; settings: read-out: Kinetic_solubility

T3 sequence (P08684 whole entry): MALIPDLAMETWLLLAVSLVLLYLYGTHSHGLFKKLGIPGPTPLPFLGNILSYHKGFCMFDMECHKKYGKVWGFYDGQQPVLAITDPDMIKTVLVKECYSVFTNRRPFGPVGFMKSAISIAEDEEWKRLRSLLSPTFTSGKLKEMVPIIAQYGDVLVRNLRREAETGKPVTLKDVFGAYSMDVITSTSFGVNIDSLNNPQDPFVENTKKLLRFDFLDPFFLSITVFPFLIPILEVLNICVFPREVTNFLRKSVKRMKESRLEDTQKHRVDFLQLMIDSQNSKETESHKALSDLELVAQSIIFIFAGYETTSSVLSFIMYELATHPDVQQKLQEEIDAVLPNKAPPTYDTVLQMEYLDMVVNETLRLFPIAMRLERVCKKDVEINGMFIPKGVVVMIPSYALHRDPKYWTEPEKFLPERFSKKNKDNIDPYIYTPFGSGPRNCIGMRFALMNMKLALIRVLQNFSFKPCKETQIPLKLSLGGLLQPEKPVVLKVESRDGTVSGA
T1 sequence (P11712 whole entry): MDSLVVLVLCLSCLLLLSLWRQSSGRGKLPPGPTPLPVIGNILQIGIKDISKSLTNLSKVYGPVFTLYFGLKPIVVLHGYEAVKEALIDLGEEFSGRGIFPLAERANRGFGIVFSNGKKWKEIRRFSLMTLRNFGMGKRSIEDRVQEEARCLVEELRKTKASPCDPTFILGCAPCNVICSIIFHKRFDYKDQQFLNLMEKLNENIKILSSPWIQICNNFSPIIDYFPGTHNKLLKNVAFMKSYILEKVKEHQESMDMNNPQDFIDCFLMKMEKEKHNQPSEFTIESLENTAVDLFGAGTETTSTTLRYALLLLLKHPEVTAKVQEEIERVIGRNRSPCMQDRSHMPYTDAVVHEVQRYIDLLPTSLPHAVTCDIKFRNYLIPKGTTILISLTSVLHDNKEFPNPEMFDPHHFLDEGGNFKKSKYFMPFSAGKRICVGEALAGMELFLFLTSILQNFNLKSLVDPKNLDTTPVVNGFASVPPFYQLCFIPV
Cytochrome P450 2D6, sequence (P10635 whole entry): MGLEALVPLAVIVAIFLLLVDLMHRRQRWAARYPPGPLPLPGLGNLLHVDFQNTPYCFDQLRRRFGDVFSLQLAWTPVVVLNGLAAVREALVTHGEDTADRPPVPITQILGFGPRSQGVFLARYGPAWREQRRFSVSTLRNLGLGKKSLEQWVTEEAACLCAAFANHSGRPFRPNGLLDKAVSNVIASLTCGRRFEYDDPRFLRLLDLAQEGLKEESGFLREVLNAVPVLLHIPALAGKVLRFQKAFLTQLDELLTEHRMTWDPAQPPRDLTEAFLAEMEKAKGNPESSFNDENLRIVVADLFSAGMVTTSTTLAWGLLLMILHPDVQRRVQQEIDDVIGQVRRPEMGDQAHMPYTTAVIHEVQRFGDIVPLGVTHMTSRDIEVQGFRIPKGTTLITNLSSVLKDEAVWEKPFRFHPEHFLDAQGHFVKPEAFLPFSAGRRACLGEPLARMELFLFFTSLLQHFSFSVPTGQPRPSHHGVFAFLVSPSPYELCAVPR

Compound: Cc1nnc2sc(C(=O)NC3CN(c4cccc(F)c4F)C3)c(N)c2c1C
- IC50 (Cytochrome P450 2C9 [1]): 3.8 µM
- Activity (Rattus norvegicus [2]): 43%
- IC50 (Cytochrome P450 1A2 [3]): 25 µM
- Vdss (Rattus norvegicus [4]): 0.67 L/kg
- Activity (Rattus norvegicus [5]): 18%
- TDI (Cytochrome P450 3A4 [6]): Not Active
- bioavailability [7]: 11%
- Kb [8]: 0.12 µM
- solubility [9]: 1.8 µM (≈ 0.701 µg/mL)
- concentration (Brain [10]): 0.14 µM
- TDI (Cytochrome P450 2D6): Not Active
- concentration (Brain [11]): 0.0046 µM
- Activity (Rattus norvegicus [12]): 24%
- clearance [13]: 0.96 L/h/kg
- Kb (Macaca fascicularis): 0.89 µM
- IC50 (Cytochrome P450 3A4 [14]): 11 µM
- minimal effective dose (Rattus norvegicus [15]): 0.3 mg/kg
- Activity (Rattus norvegicus [16]): 64%
- TDI (Cytochrome P450 2C9 [17]): Not Active
- TDI (Cytochrome P450 1A2 [18]): Not Active
- concentration (Brain [19]): 0.0099 µM
- concentration (Brain [20]): 0.82 µM
- concentration (Brain [21]): 0.51 µM
- solubility kinetic at 1 h [22]: 0.015 mg/mL (≈ 38.5 µM)
